From the array DNA melting data of Ke et al. (doi:10.1101/2024.01.08.574731)

What was measured:
[1] = melting temperature; fluorescence melt of hairpins on a sequencing array, two-state fit, raised by 9.35 °C to match UV melts; conditions: sodium 0.088 M
Procedure, shortened: (§1)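 In 50 mM Na-HEPES pH 8.0 containing 25 mM NaCl, hairpins from the library on a sequenced MiSeq flow cell were imaged for Cy3 fluorescence at 2.5 °C steps up to 60 °C, with Cy3 and quencher oligos annealed. After normalisation to pre-quench Cy3 and to control constructs, two-state fits with bootstrapping gave melting temperature and folding enthalpy. Four replicates were combined by inverse-variance weighting, and fitted temperatures were shifted up by 9.35 °C to match UV melts.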

[2] = folding enthalpy; higher = less favourable; fluorescence melt of hairpins on a sequencing array, two-state fit; conditions: sodium 0.088 M
Procedure, shortened: as §1

Sequence | Tm [1] | folding enthalpy [2]
GATCTGGTGCCAGATC ((((((....)))))) | 52.2 °C | -46.6 kcal/mol
GAGCGCGAAAGCGGCCTC ((((((....)))..))) | 51.1 °C | -11.7 kcal/mol
GTTCAGGGAAACCTGGAC ((.((((....)))).)) | 48.9 °C | -29.6 kcal/mol
GTACAGGGAAACCCGTAC ((((.((....)).)))) | 43.4 °C | -24.8 kcal/mol
GCTAGCGAAAGCTATAGC ((((((....)))..))) | 46.5 °C | -18.5 kcal/mol
GCGTATTACGC ((((...)))) | 54 °C | -25 kcal/mol
GATCCTTCGGAGGATC ((((((....)))))) | 52.3 °C | -38.2 kcal/mol
GGTGCTCCGAAAGGAACC (((..(((....)))))) | 32.5 °C | -11.3 kcal/mol
GATCACTTACGTGATC ((((((....)))))) | 57.4 °C | -38.1 kcal/mol
GGTGCAGGAAACTGTACC (((.(((....))).))) | 52.6 °C | -45.4 kcal/mol
GTAGTGGGAAACCGCTAC ((((.((....)).)))) | 51.5 °C | -48.7 kcal/mol
GGTTCCGAAAGGAGTACC ((((((....)))..))) | 38.9 °C | -21 kcal/mol
GTCCCGCGAAAGCGAGAC (((.(((....))).))) | 55.7 °C | -32.5 kcal/mol
GCCCGGCGAAAGCTTGGC (((..((....))..))) | 52.4 °C | -18.8 kcal/mol
GGCATACGAAAGTAAGCC (((.(((....))).))) | 54 °C | -37.1 kcal/mol
GATCAAGATATTGATC ((((((....)))))) | 48.5 °C | -34.7 kcal/mol
GGGCACGCGAAAGCGCCC (((..(((....)))))) | 58.7 °C | -16.2 kcal/mol
GAGAACACGAAAGTGCTC (((..(((....)))))) | 32.9 °C | -15.6 kcal/mol
GGTGATCGAAAGATAACC (((.(((....))).))) | 47.7 °C | -29.5 kcal/mol
GATCGTGGATACGATC ((((((....)))))) | 60.7 °C | -51.4 kcal/mol
GTGTTCGAAAGAAGGCAC ((((((....)))..))) | 28.6 °C | -22 kcal/mol
GCTGTACGAAAGTATAGC (((.(((....))).))) | 54 °C | -39.6 kcal/mol
GATCTAGCCTTAGATC ((((((....)))))) | 44.4 °C | -38.6 kcal/mol
GGTCATCGAAAGATCACC (((.(((....))).))) | 35.7 °C | -30.2 kcal/mol

Sequence | Tm [1] | folding enthalpy [2]
GCACCCGAAAGGGGCTGC ((((((....)))..))) | 65.3 °C | -17.9 kcal/mol
GCCTAGCGAAAGCATGGC (((..((....))..))) | 61.2 °C | -30.7 kcal/mol
CGCGGAAAAATCCGCG ((((((....)))))) | 58.9 °C | -38.1 kcal/mol
CGCAGTCGGAAACGAGCG (((..(((....)))))) | 36 °C | -10.9 kcal/mol
GATCAACGATTTGATC ((((((....)))))) | 39.3 °C | -24.9 kcal/mol
GGGTTGGCGAAAGCCCCC (((..(((....)))))) | 46.3 °C | -15.3 kcal/mol
GCGTTGTCACGC ((((....)))) | 52.2 °C | -22.4 kcal/mol
GTTAAAGGAAACTTTAAC (((((((....))))))) | 46.6 °C | -34.6 kcal/mol
GCGATGCTTCGC ((((....)))) | 62.3 °C | -20.2 kcal/mol
GACCAGGGAAACCTGATC ((.((((....)))).)) | 34.8 °C | -22.3 kcal/mol
GTGGCTGGAAACAGTCGC (.(.(((....))).).) | 47 °C | -24.6 kcal/mol
AAGGTGAAAACCTT (((((....))))) | 43.2 °C | -17.5 kcal/mol
GATCGAATAGTCGATC ((((((....)))))) | 48.8 °C | -34.8 kcal/mol
GACTTGCGAAAGCACGTC (((.(((....))).))) | 52.4 °C | -23.3 kcal/mol
GTGCCGTCGAAAGACCAC (((..(((....)))))) | 49.7 °C | -6.11 kcal/mol
GCCGCCGAAAGGCTGGC ((((((....))).))) | 69.2 °C | -20.8 kcal/mol
GTCCTCGAAAGAGGAGAC ((((((....)))..))) | 47.8 °C | -10.2 kcal/mol
GTTACCGAAAGGTATAAC ((((((....)))..))) | 31.1 °C | -11.7 kcal/mol
GATCCAGGGGTGGATC ((((((....)))))) | 50.4 °C | -28.1 kcal/mol
AAGACGAAAGTCTT (((((....))))) | 52.7 °C | -20.1 kcal/mol
GATCCTTAAAGGATC ((((((...)))))) | 51.7 °C | -33.7 kcal/mol
GAGCACGAAAGTGGCTC ((((((....))).))) | 56.5 °C | -24.2 kcal/mol
GATCATACTCATGATC ((((((....)))))) | 46.7 °C | -34 kcal/mol
